{"data": "Published values from different studies"}
{"SMILES": "COC(=O)c1cc(-c2cccc(NC(=O)Nc3ccccc3F)c2)on1", "tested on": "Mycobacteroides chelonae", "assay": "microbial growth, broth dilution", "system": "ATCC35752", "setting": "48 h", "measurement": "MIC", "value": "> 64 µg/mL"}
{"SMILES": "COc1ccc(/C=C/c2nc3ccccc3c(=O)n2-c2cccc(O)c2)cc1", "tested on": "Enterococcus faecium", "assay": "microbial growth, broth dilution", "system": "NCTC7171", "measurement": "MIC", "value": "64 µg/mL"}
{"SMILES": "Cc1ccc(-c2nc3ccc(C)cn3c2CC(=O)N(C)C)cc1", "tested on": "Mycobacteroides chelonae", "assay": "microbial growth", "setting": "72 h", "measurement": "MIC", "value": "> 50 µM"}
{"SMILES": "COc1cc(OC)c(C=C2C(O)=Nc3ccccc32)c(OC)c1", "tested on": "MB002", "assay": "cell growth or viability", "setting": "7 days", "measurement": "IC50", "value": "58.5 nM"}
{"SMILES": "COC(=O)c1cc(-c2cccc(NC(=S)NC3CCCCC3)c2)on1", "tested on": "Mycobacteroides chelonae", "assay": "microbial growth, broth dilution", "system": "ATCC35752", "setting": "48 h", "measurement": "MIC", "value": "> 64 µg/mL"}
{"SMILES": "CC(C)c1ccc(/C=C/c2nc3ccccc3c(=O)n2-c2cccc(O)c2)cc1", "tested on": "Enterococcus faecium", "assay": "microbial growth, broth dilution", "system": "NCTC7171", "measurement": "MIC", "value": "> 128 µg/mL"}
{"SMILES": "COC(=O)c1cc(-c2cccc(NC(=O)Nc3cccc(C#N)c3)c2)on1", "tested on": "Mycobacteroides chelonae", "assay": "microbial growth, broth dilution", "system": "ATCC35752", "setting": "48 h", "measurement": "MIC", "value": "> 64 µg/mL"}
{"SMILES": "COc1cc(C(=O)NC2CCN(C)CC2)c(F)cc1Nc1ncc2c(n1)N(C1CCCC1)CC(F)(F)C(=O)N2C", "tested on": "MB002", "assay": "cell growth or viability", "setting": "7 days", "measurement": "IC50", "value": "13.6 nM"}
{"SMILES": "O=c1c2ccccc2nc(/C=C/c2ccc([N+](=O)[O-])cc2)n1-c1ccccc1O", "tested on": "Enterococcus faecium", "assay": "microbial growth, broth dilution", "system": "NCTC7171", "measurement": "MIC", "value": "> 128 µg/mL"}
{"SMILES": "O=C(O)c1cc(Cl)ccc1-c1ccc(Cl)cc1C(=O)Nc1ccc2c(c1)Cc1ccccc1-2", "tested on": "Trypanosoma brucei", "assay": "parasite growth, resazurin", "setting": "72 h", "measurement": "EC50", "value": "28500 nM"}
{"SMILES": "O=c1c2ccccc2nc(/C=C/c2ccc(C(F)(F)F)cc2)n1-c1cccc(O)c1", "tested on": "Enterococcus faecium", "assay": "microbial growth, broth dilution", "system": "NCTC7171", "measurement": "MIC", "value": "32 µg/mL"}
{"SMILES": "CC1=C2C[C@H]3[C@@H](CC[C@@H]4C[C@H](NS(C)(=O)=O)CC[C@@]43C)[C@@H]2CC[C@@]2(C1)O[C@@H]1C[C@H](C)CN[C@H]1[C@H]2C", "tested on": "MB002", "assay": "cell growth or viability", "setting": "7 days", "measurement": "IC50", "value": "> 10000 nM"}
